Measurements published in ChEMBL document CHEMBL1240426, “Synthesis and biological evaluation of novel hybrid chalcone derivatives as vasorelaxant agents” (Eur J Med Chem, 2010).

Experiments:
Aorta [1] = experiment: Vasodilatory activity in Sprague-Dawley rat aortic rings with endothelium assessed as inhibition of phenylephrine-induced vasoconstriction relative to phenylephrine; format: functional
Summary of the method: (§1)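 Endothelium-intact aortic rings from male Sprague-Dawley rats (4–6 months, ~250 g) were equilibrated for ≥1 h and then contracted isometrically with phenylephrine. Once tone stabilized (~20 min), compound was added cumulatively at 15–20 min intervals until relaxation reached steady state, with vehicle-only tissues run in parallel. Emax was taken as % of the PE contraction, and EC50 came from nonlinear regression of the concentration-response curve.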

Aorta [2] = experiment: Vasodilatory activity in Sprague-Dawley rat aortic rings with endothelium assessed as inhibition of phenylephrine-induced vasoconstriction; format: functional, tissue-based; summary of the method: as §1

| Structure (SMILES) | Emax (Aorta [1]) [%] | Activity (Aorta [2]) | EC50 (Aorta [2]) [µM] |
| --- | --- | --- | --- |
| Cc1c(COc2cc(O)cc(O)c2C(=O)/C=C/c2ccc3c(c2)OCO3)no[n+]1[O-] | 95.7 | Dose-dependent effect | 12.1 |
| Cc1c(COc2cc(O)c(C(=O)/C=C/c3ccc4c(c3)OCO4)c(OCCO[N+](=O)[O-])c2)no[n+]1[O-] | 96 | Dose-dependent effect | 9.4 |
| COC(=O)C1=C(C)NC(C)=C(C(=O)OCCOc2cc(O)cc(O)c2C(=O)/C=C/c2cccc(Br)c2)C1c1cccc([N+](=O)[O-])c1 (configuration not stated) | 102 | Dose-dependent effect | 6.4 |
| COC(=O)C1=C(C)NC(C)=C(C(=O)OCCOc2cc(O)cc(O)c2C(=O)/C=C/c2ccc3c(c2)OCO3)C1c1cccc([N+](=O)[O-])c1 (configuration not stated) | 98.6 | Dose-dependent effect | 9.3 |
| COC(=O)C1=C(C)NC(C)=C(C(=O)OCCOc2cc(O)cc(O)c2C(=O)/C=C/c2ccc(O)cc2)C1c1cccc([N+](=O)[O-])c1 (configuration not stated) | 104 | Dose-dependent effect | 2.9 |
| O=C(/C=C/c1ccc2c(c1)OCO2)c1c(O)cc(O)cc1OCCO[N+](=O)[O-] | 103 | Dose-dependent effect | 13.4 |
| Cc1no[n+]([O-])c1COc1cc(O)cc(O)c1C(=O)/C=C/c1ccc2c(c1)OCO2 | 100 | Dose-dependent effect | 8.9 |
| COC(=O)C1=C(C)NC(C)=C(C(=O)OCCOc2cc(O)ccc2C(=O)/C=C/c2ccc3c(c2)OCO3)C1c1cccc([N+](=O)[O-])c1 (configuration not stated) | 103 | Dose-dependent effect | 9.7 |
| O=C(/C=C/c1ccc2c(c1)OCO2)c1c(OCCO[N+](=O)[O-])cc(OCCO[N+](=O)[O-])cc1OCCO[N+](=O)[O-] | 104 | Dose-dependent effect | 8.4 |
